Data set [1] has as its target T1, Isocitrate dehydrogenase [NADP] cytoplasmic (Homo sapiens, UniProt O75874, R132C). The data set is described as follows: Inhibition of recombinant human C-terminal His8-tagged IDH1 R132C mutant expressed in Escherichia coli BL21 assessed as reduction in NADPH consumption using alpha-ketoglutarate as substrate preincubated for 60 mins followed by substrate addition and measured for 60 mins in presence of NADPH by diaphorase/resazurin-based fluorescence assay.

In data set [2] the target is Isocitrate dehydrogenase [NADP] cytoplasmic (Homo sapiens, UniProt O75874, R132H). Briefly: Inhibition of recombinant human C-terminal His8-tagged IDH1 R132H mutant expressed in Escherichia coli BL21 assessed as reduction in NADPH consumption using alpha-ketoglutarate as substrate preincubated for 60 mins followed by substrate addition measured for 60 mins in presence of NADPH by diaphorase/resazurin-based assay.

Data set [3] is described as follows: Cmax in ICR mouse at 5 mg/kg, po measured upto 24 hrs by LCMS analysis. It counts as ADME, organism-based. On the set-up: dose 5 mg/kg, route oral. As to conditions: in vivo; call rule not given here. Put shortly:
(§1)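 Male ICR mice (6-8 weeks, 20-25 g), nine animals, dosed 1 mg/kg by slow intravenous injection or 5 mg/kg orally. Blood sampled into EDTA at 5 min (iv only), 15 min, 30 min, 1, 2, 4, 8 and 24 h. Plasma stored at -20 °C, prepared by acetonitrile protein precipitation with dexamethasone internal standard, and analysed for parent compound. Values are means of three replicates.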

A short description of data set [4]: Half life in ICR mouse at 1 mg/kg, iv measured upto 24 hrs by LCMS analysis. The data set is classed as ADME, organism-based. As to conditions: in vivo. In short, it runs like this: as §1
Data set [5] is described as follows: Oral bioavailability in ICR mouse at 5 mg/kg measured upto 24 hrs by LCMS analysis. The data set is classed as ADME, organism-based. As to conditions: in vivo; for F: 24 h; for bioavailability: ICR. In short, it runs like this: as §1
The nature of data set [6]: Half life in ICR mouse at 5 mg/kg, po measured upto 24 hrs by LCMS analysis. As to conditions: in vivo. It counts as ADME, organism-based. Put shortly:
as §1

Data set [7] can be described thus: Clearance in ICR mouse at 1 mg/kg, iv measured upto 24 hrs by LCMS analysis. It counts as ADME, organism-based. As to conditions: in vivo. Put shortly:
as §1

The nature of data set [8]: AUC in ICR mouse at 1 mg/kg, iv measured upto 24 hrs by LCMS analysis. It counts as ADME, organism-based. Further details: time < 24 hr, dose 1 mg/kg, route intravenous. The settings on record: in vivo. Put shortly:
as §1

The nature of data set [9]: AUC in ICR mouse at 5 mg/kg, po measured upto 24 hrs by LCMS analysis. It counts as ADME, organism-based. Further details: dose 5 mg/kg, time < 24 hr, route oral. The settings on record: in vivo. Put shortly:
as §1

Data set [10] can be described thus: Volume of distribution at steady state in ICR mouse at 1 mg/kg, iv measured upto 24 hrs by LCMS analysis. The settings on record: in vivo, read-out: Vdss. It counts as ADME, organism-based. Put shortly: as §1
In data set [11] the target is T1, Isocitrate dehydrogenase [NADP] cytoplasmic. The data set is described as follows: Inhibition of IDH1 R132C mutant in human HT1080 cells assessed as reduction in 2-HG production incubated with compound for 48 hrs by D2HG assay kit based fluorescence assay. The data set is classed as cell-based.
Data set [12] concerns the target Isocitrate dehydrogenase [NADP] cytoplasmic (Homo sapiens, UniProt O75874). The data set is described as follows: Inhibition of wild type recombinant human C-terminal His8-tagged IDH1 expressed in Escherichia coli BL21 assessed as reduction in NADP consumption using DL-isocitrate as substrate preincubated for 60 mins followed by substrate addition and measured for 60 mins in presence of NADP by diaphorase/resazurin-based fluorescence assay.

Data set [13] can be described thus: Drug uptake in brain of athymic BALB/c nude mouse xenografted with human HT1080 cells at 50 mg/kg, po administered as a single dose via gavage measured upto 24 hrs post dosing by LC-MS/MS analysis. The data set is classed as ADME, organism-based. The settings on record: in vivo. Put shortly:
(§2)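 Female athymic nude mice carrying subcutaneous right-flank HT1080 xenografts (5 × 10^6 cells in PBS/Matrigel 1:1). Compound given by oral gavage as a suspension in 0.5% MC + 0.5% Tween 80 in water, 10 ml/kg. Blood taken by orbital sinus bleed; brain and tumour collected at 2, 6, 12 and 24 h, homogenized in PBS. Samples acetonitrile-precipitated with dexamethasone internal standard and measured by LC/MS/MS.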

Data set [14] can be described thus: Drug uptake in tumor of athymic BALB/c nude mouse xenografted with human HT1080 cells at 50 mg/kg, po administered as a single dose via gavage measured upto 24 hrs post dosing by LC-MS/MS analysis. The data set is classed as ADME, organism-based, Neoplasm. As to conditions: in vivo. Put shortly:
as §2

A short description of data set [15]: Drug uptake in plasma of athymic BALB/c nude mouse xenografted with human HT1080 cells at 50 mg/kg, po administered as a single dose via gavage measured upto 24 hrs post dosing by LC-MS/MS analysis. The data set is classed as ADME, organism-based. As to conditions: in vivo. In short, it runs like this: as §2

From ChEMBL document CHEMBL4406857, “Discovery of new small molecule inhibitors targeting isocitrate dehydrogenase 1 (IDH1) with blood-brain barrier penetration” (Eur J Med Chem, 2019) come the findings set out here.

Some results are limits rather than exact numbers.

T1 sequence (O75874 2-414 R132C limits assumed): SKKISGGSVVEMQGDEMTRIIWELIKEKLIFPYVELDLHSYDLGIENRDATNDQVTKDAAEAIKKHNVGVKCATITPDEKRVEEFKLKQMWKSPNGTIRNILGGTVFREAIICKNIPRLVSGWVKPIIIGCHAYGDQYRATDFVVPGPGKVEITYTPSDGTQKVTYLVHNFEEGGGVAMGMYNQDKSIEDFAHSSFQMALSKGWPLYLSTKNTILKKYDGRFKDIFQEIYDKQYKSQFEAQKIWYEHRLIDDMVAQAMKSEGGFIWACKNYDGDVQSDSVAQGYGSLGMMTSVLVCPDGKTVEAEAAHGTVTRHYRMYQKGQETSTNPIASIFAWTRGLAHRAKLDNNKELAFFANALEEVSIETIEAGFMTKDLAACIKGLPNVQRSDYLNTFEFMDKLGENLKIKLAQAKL
Isocitrate dehydrogenase [NADP] cytoplasmic (Homo sapiens, UniProt O75874, R132H), sequence (O75874 2-414 R132H limits assumed): as the sequence (O75874 2-414 R132C limits assumed) above, with C131H counted along it
Isocitrate dehydrogenase [NADP] cytoplasmic (Homo sapiens, UniProt O75874), sequence (O75874 whole entry): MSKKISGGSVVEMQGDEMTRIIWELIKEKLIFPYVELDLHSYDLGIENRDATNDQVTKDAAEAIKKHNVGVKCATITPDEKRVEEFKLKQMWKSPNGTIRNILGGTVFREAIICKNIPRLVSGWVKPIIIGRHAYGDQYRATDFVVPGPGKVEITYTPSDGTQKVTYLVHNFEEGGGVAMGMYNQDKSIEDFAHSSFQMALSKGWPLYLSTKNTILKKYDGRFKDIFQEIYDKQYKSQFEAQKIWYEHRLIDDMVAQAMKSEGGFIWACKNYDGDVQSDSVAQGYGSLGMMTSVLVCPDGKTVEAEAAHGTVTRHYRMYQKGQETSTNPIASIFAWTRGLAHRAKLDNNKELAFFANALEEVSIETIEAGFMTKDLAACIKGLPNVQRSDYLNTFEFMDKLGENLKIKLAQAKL

For the compound `CC1Cc2cc(C(F)(F)F)ccc2-n2cnc([C@H](C)Nc3nccc(N4C(=O)OC[C@@H]4[C@H](C)F)n3)c21` (stereo partly drawn), the 50% inhibitory concentration (IC50) in [1] was 119 nM; in data set [2], 120 nM.
`C[C@H](Nc1ncc(F)c(N2C(=O)OC[C@@H]2[C@H](C)F)n1)c1ncn2c1CCc1cc(C(F)(F)F)ccc1-2`: the peak concentration (Cmax) in data set [3] stood at 1700 nM. In addition, the half-maximal inhibitory concentration (IC50) came to 17 nM in data set [1] and 2.1 nM in data set [2]. Besides, the figures for the half-life in [4] and in data set [6] were 1.4 h and 2.5 h, respectively. The F in data set [5] came to 165%. The compound further gave a clearance in data set [7] of 21 mL/min/kg. Moreover, the AUC at 24 h stood at 1.52 µM·h in [8] and 12.7 µM·h in data set [9]. Besides, the Vd in data set [10] is 2.1 L/kg.
With `C[C@H](Nc1nc(Cl)cc(N2C(=O)OC[C@@H]2[C@H](C)F)n1)c1ncn2c1CCc1cc(C(F)(F)F)ccc1-2`, the half-inhibitory concentration (IC50) came out at 23.6 nM in data set [1] and 2.12 nM in data set [2].
In data set [3], `C[C@H](Nc1nccc(N2C(=O)OC[C@@H]2[C@H](C)F)n1)c1ncn2c1COc1cc(Cl)ccc1-2` came in with a Cmax of 1210 nM. Besides, the half-maximal inhibitory concentration (IC50) in data set [11] amounted to 60.3 nM; in data set [1] it was 14.4 nM; in data set [2] it was 2.2 nM; in [12], 7100 nM. The half-life was 1 h in data set [4] and 2.4 h in data set [6]. In addition, the bioavailability in data set [5] stood at 109%. Also, the clearance in data set [7] is 39 mL/min/kg. Further, the AUC at 24 h in data set [8] came to 0.917 µM·h; in data set [9] it was 5.01 µM·h. For the same compound, the Vd in data set [10] was determined as 2.3 L/kg.
In the case of `C[C@H](Nc1nccc(N2C(=O)OC[C@@H]2[C@H](C)F)n1)c1ncn2c1sc1cc(C(F)(F)F)ccc12`, the figures for the half-maximal inhibitory concentration (IC50) in [1] and in data set [2] were 17.3 nM and 19.2 nM, respectively.
The corresponding values for `C[C@H](Nc1nccc(N2C(=O)OC[C@@H]2[C@H](C)F)n1)c1ncn2c1CCc1c(Cl)cccc1-2` are 81.9 nM and 24.1 nM.
On the same counts, the results for `CC(C)[C@@H]1N(c2ccnc(N[C@@H](C)c3ncn4c3CCc3cc(C(F)(F)F)ccc3-4)n2)C(=O)OC1(C)C` are 18.8 nM and 50.8 nM.
The corresponding values for `C[C@H](Nc1nccc(N2C(=O)OC[C@@H]2[C@H](C)F)n1)c1ncn2c1CCc1cc(F)ccc1-2` are 44.5 nM and 47.8 nM.
Take `C[C@H](Nc1nccc(N2C(=O)OC[C@@H]2[C@H](C)F)n1)c1ncn2c1CCc1cc(Cl)ccc1-2`: the Cmax in data set [3] was 932 nM. In addition, the IC50 was 53.7 nM in [11], 15.3 nM in data set [1] and 2.3 nM in [2]. For the same compound, the results for the half-life in data set [4] and in data set [6] were 1.7 h and 3.4 h, respectively. For the same compound, the bioavailability in data set [5] was 117%. In [7], this compound came in with a clearance of 50 mL/min/kg. The area under the curve (AUC) at 24 h was 0.717 µM·h in data set [8] and 4.02 µM·h in data set [9]. Also, the Vd in [10] worked out at 4.3 L/kg.
As for `C[C@H](Nc1nccc(N2CC3(CC3)OC2=O)n1)c1ncn2c1CCc1cc(C(F)(F)F)ccc1-2`, the figures for the IC50 in [1] and in [2] were 5860 nM and greater than 10000 nM, respectively.
On to `C[C@H](Nc1nccc(N2C(=O)OC[C@@H]2[C@H](C)F)n1)c1ncn2c1CCc1ccc(C(F)(F)F)cc1-2`, for which the concentration for half-maximal inhibition (IC50) in data set [1] amounted to 8 nM; in data set [2], 18.4 nM.
On the same counts, the results for `C[C@H](Nc1nccc(N2C(=O)OC[C@@H]2[C@H](C)F)n1)c1ncn2c1COc1cc(C#N)ccc1-2` are 394 nM and 478 nM.
The corresponding values for `Cc1ccc2c(c1)CCc1c([C@H](C)Nc3nccc(N4C(=O)OC[C@@H]4[C@H](C)F)n3)ncn1-2` are 16.3 nM and 42.7 nM.
On the same counts, the results for `COc1ccc2c(c1)OCc1c([C@H](C)Nc3nccc(N4C(=O)OC[C@@H]4[C@H](C)F)n3)ncn1-2` are 154 nM and 61.9 nM.
Turning to `C[C@H](Nc1nccc(N2C(=O)OC[C@@H]2[C@H](C)F)n1)c1ncn2c1CCCc1cc(C(F)(F)F)ccc1-2`, the figures for the IC50 in data set [1] and in data set [2] were 43.5 nM and 44.3 nM, respectively.
Consider `CC(C)[C@H]1COC(=O)N1c1ccnc(N[C@@H](C)c2ncn3c2CCc2cc(C(F)(F)F)ccc2-3)n1`, for which the Cmax in data set [3] stood at 730 nM. In addition, the IC50 in [11] was found to be 12.5 nM; in [1], 9.3 nM; in [2], 1 nM. The half-life in [4] is 0.5 h; in data set [6] it was 2 h. Also, the bioavailability in data set [5] worked out at 109%. The compound further yielded a clearance in data set [7] of 109 mL/min/kg. Moreover, the area under the curve (AUC) at 24 h in [8] worked out at 0.312 µM·h; in data set [9] it was 1.65 µM·h. Moreover, the Vd in [10] came out at 3 L/kg.
Take `N#Cc1ccnc(N2C(=O)CC[C@H]2C(=O)N(c2cncc(F)c2)[C@H](C(=O)NC2CC(F)(F)C2)c2ccccc2Cl)c1` [IVOSIDENIB]: the Cmax in [3] came out at 2260 nM. In addition, the half-life was 2.5 h in [4] and 3.5 h in [6]. The bioavailability in [5] was 80%. The Drug uptake result in data set [13], in data set [14] and in [15] was “Active” in each case. The same compound showed a clearance in data set [7] of 9 mL/min/kg. The AUC at 24 h in data set [8] stood at 2.97 µM·h; in data set [9] it was 11.2 µM·h. In addition, the Vd in [10] was determined as 1.5 L/kg.
Take `CC(C)[C@H]1C(C)OC(=O)N1c1ccnc(N[C@@H](C)c2ncn3c2CCc2cc(C(F)(F)F)ccc2-3)n1` (stereo partly drawn): the IC50 in [1] came to 15 nM; in data set [2] it was 42 nM.
As for `C[C@H](Nc1nccc(N2C(=O)OC[C@@H]2[C@H](C)F)n1)c1ncn2c1CSc1cc(C(F)(F)F)ccc1-2`, the half-inhibitory concentration (IC50) in data set [1] was found to be 24.1 nM; in data set [2], 23.8 nM.
Turning to `C[C@H](Nc1nccc(N2C(=O)OC[C@@H]2[C@H](C)F)n1)c1ncn2c1COc1cc(C(F)(F)F)ccc1-2`, the Cmax in data set [3] is 1120 nM. The IC50 amounted to 12 nM in data set [11], 9.4 nM in data set [1], 2.7 nM in data set [2] and 2840 nM in [12]. In addition, the half-life in data set [4] is 2.1 h; in [6], 2.5 h. For the same compound, the F in data set [5] was 152%. The clearance in [7] stood at 30 mL/min/kg. Moreover, the values for the AUC at 24 h in [8] and in data set [9] were 1.02 µM·h and 8.46 µM·h, respectively. Besides, the Vd in data set [10] amounted to 5.2 L/kg.
Take `CC1Cc2c([C@H](C)Nc3nccc(N4C(=O)OC[C@@H]4[C@H](C)F)n3)ncn2-c2ccc(C(F)(F)F)cc21` (stereo partly drawn): the results for the IC50 in [1] and in [2] were 93.5 nM and 128 nM, respectively.
For `C[C@H](Nc1nccc(N2C(=O)OC[C@@H]2[C@H](C)F)n1)c1ncn2c1COc1cc(C3CC3)ccc1-2`, the values for the concentration for half-maximal inhibition (IC50) in data set [1] and in data set [2] were 24.8 nM and 33.4 nM, respectively.
Consider `C[C@H](Nc1nccc(N2C(=O)OC3(COC3)[C@@H]2c2ccccc2)n1)c1ncn2c1CCc1cc(C(F)(F)F)ccc1-2`, for which the IC50 in [1] was 9.7 nM; in data set [2], 33.8 nM.
The corresponding values for `C[C@H](Nc1nccc(N2C(=O)OC[C@@H]2c2ccccc2)n1)c1ncn2c1CCc1cc(C(F)(F)F)ccc1-2` are 14.2 nM and 15.5 nM.
